Measurements as given in publication PMC12783166 (Clinical Pharmacokinetics, 2025).
Several values for one entry are separate records, joined by “and”; a condition that tells them apart may be missing. Equal entries are not always repeated.

What was measured:
[1] = Phase 3 population PK model; format: in vivo, human
Method in brief: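 Nonlinear mixed-effects model fitted by FOCE with interaction to pooled plasma and dried-blood-spot LC-MS/MS concentrations from 12 phase 1, 1 phase 2b/3 and 1 phase 3 study (healthy participants and migraine patients, single/multiple oral doses). Plasma LLOQ 0.1 or 1.0 ng/mL, DBS 2.5 ng/mL. Below-LLOQ samples and |CWRES| > 6 excluded. Log-normal IIV. Covariates added stepwise (ΔOFV 6.63, P < 0.01).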

[2] = Phase 1 population PK model; format: in vivo, human; settings: Phase 1 Model
[3] = Phase 3 Model, fractional covariate effect
[4] = Phase 3 Model, multiple rifampin doses and a single atogepant dose
[5] = Phase 3 Model, proportional residual error
[6] = Phase 3 Model, single-dose atogepant and single-dose rifampin

SMILES: C[C@@H]1[C@H](c2c(F)ccc(F)c2F)C[C@H](NC(=O)c2cnc3c(c2)C[C@@]2(C3)C(=O)Nc3ncccc32)C(=O)N1CC(F)(F)F [atogepant, Atogepant]
- Blood concentrations as percentage of those in plasma ([1]; Phase 3 Model): 57.3%
- Blood-plasma ratio ([1]; Phase 3 Model): 0.573
- Effect of concomitant statins on CL/F and Frel ([1]; Phase 3 Model): not found to have a significant effect
- Fraction zero-order absorption (Fk0) ([1]; Phase 3 Model): 0.693
- Frel at the 60-mg dose compared with the 10-mg dose ([1]; Phase 3 Model): approximately 1.24 fold
- Higher Frel with coadministration of itraconazole ([1]; Phase 3 Model): 1.95 fold
- IIV on CL/F ([1]; Phase 3 Model): 15.6 % CV
- IIV on Frel ([1]; Phase 3 Model): 48.4 % CV
- IIV on Q/F ([1]; Phase 3 Model): 68.6 % CV
- IIV on Tk0 ([1]; Phase 3 Model): 40.4 % CV
- IIV on V2/F ([1]; Phase 3 Model): 77.5 % CV
- IOV on Frel ([1]; Phase 3 Model): 19.3 % CV
- Duration zero-order absorption [Tk0 (h)] ([1]; Phase 3 Model, 60 mg reference dose): 0.908 h
- Residual variability error term ([1]; Phase 3 Model, CGP-PK-02): 22.8 % CV
- Residual variability error term ([1]; Phase 3 Model, EM phase 2b/3 study): 58.5 % CV
- Lower CL/F with coadministration of quinidine ([1]; Phase 3 Model, P-gp inhibitor): 28.5%
- Residual variability error term ([1]; Phase 3 Model, all phase 1 studies except CGP-PK-02): 30.7 % CV
- CovQ/F,V2/F ([1]; Phase 3 Model, covariance of IIV): 0.422
- Food effect on ALAG [1, 3]: 0.672
- Itraconazole effect on Frel [1, 3]: 0.949
- Rifampin effect on Frel after first dose [1, 3]: 1.42
- Rifampin effect on Frel following multiple doses [1, 3]: −0.248
- Apparent clearance healthy participants [CL/F (L/h)] ([1]; Phase 3 Model, healthy participants): 22.9 L/h
- Absorption lag time following a high-fat meal ([1]; Phase 3 Model, high-fat meal): 0.46 h
- Decrease of Frel with multiple rifampin doses [1, 4]: 24.8%
- Increase of CL/F with multiple rifampin doses [1, 4]: 1.82 fold
- Apparent clearance patients [CL/F (L/h)] ([1]; Phase 3 Model, patients with EM): 17.4 L/h
- CL/F lower in patients than in healthy participants ([1]; Phase 3 Model, patients with EM vs healthy participants): 23.7%
- Residual variability error term ([1]; Phase 3 Model, phase 3 studies): 49.1 % CV
- Exponential weight effect on V1/F ([1]; Phase 3 Model, power exponent, body weight/76.8 kg): 0.411
- Exponential dose effect on Frel ([1]; Phase 3 Model, power exponent, dose/60 mg): 0.119
- σprop [1, 5]: 0.307
- σprop (ADVANCE and PROGRESS studies) [1, 5]: 0.491
- σprop (study CGP-MD-01) [1, 5]: 0.585
- σprop (study CGP-PK-02) [1, 5]: 0.228
- Lower CL/F with severe hepatic impairment ([1]; Phase 3 Model, relative to normal liver function or mild or moderate hepatic impairment): 36.6%
- Higher Frel with single-dose rifampin [1, 6]: 2.4 fold
- Lower CL/F with single-dose rifampin [1, 6]: ~ 13% and 12.8%
- Lower CL/F with coadministration of itraconazole ([1]; Phase 3 Model, strong CYP3A4 inhibitor): 66.2%
- ω^2CL/F ([1]; Phase 3 Model, variance of IIV): 0.0243
- ω^2Frel ([1]; Phase 3 Model, variance of IIV): 0.234
- ω^2Q/F ([1]; Phase 3 Model, variance of IIV): 0.471
- ω^2V2/F ([1]; Phase 3 Model, variance of IIV): 0.601
- ω^2tk0 ([1]; Phase 3 Model, variance of IIV): 0.163
- ω^2IOVFrel ([1]; Phase 3 Model, variance of IOV): 0.0373
- Lag time [ALAG (h)] ([1]; Phase 3 Model, without food): 0.276 h
- Vd/F ([1]; human, plasma, oral): 86.1 L
- Famotidine pre-treatment on Frel ([2]; fractional covariate effect): −0.15
- Famotidine pre-treatment on ka ([2]; fractional covariate effect): −0.51
- Formulation 2 tablet effect on ka ([2]; fractional covariate effect): −0.44
- Formulation 2 tablet on Frel ([2]; fractional covariate effect): −0.17
- Formulation 4 tablet effect on ka ([2]; fractional covariate effect): −0.42
- Oral solution on Frel ([2]; fractional covariate effect): −0.67
- Absorption rate constant [ka (/h)] ([2]; healthy participants): 2.44 h⁻¹
- Apparent clearance healthy participants [CL/F (L/h)] ([2]; healthy participants): 19.82 L/h
- Lag time [ALAG (h)] ([2]; healthy participants): 0.30 h
- Exponential dose effect on ka ([2]; power exponent): −0.41
- σprop ([2]; proportional residual error): 0.12
- ω^2CL/F ([2]; variance of IIV): 0.151
- ω^2Q/F ([2]; variance of IIV): 0.197
- ω^2V1/F ([2]; variance of IIV): 0.136
- ω^2V2/F ([2]; variance of IIV): 0.422
- ω^2ka ([2]; variance of IIV): 0.537
